Test results: ChEMBL document CHEMBL3045504, “Activity of 1,4-benzoquinones against formosan subterranean termites (Coptotermes formosanus)” (2008)

How the values were obtained:
Format in all cases: functional
[1] = test system: Coptotermes formosanus; test: Antifeedant activity against Coptotermes formosanus placed on 0.5 % wt/wt compound treated filter paper assessed as filter paper consumption measured 21 days post compound exposure (reference value: 23.6 +/- 13.6 mg)
[2] = test system: Coptotermes formosanus; test: Termiticidal activity against Coptotermes formosanus placed on 0.5 % wt/wt compound treated filter paper assessed as termite mortality measured 11 days post compound exposure
Summary of the method: (§1)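 Treated filter paper disks moistened with 100 µL water; 20 C. formosanus workers (third instar or greater) plus 1 soldier per dish from field colonies kept on spruce, ca. 100% RH, 26.6 °C. Daily mortality scored for 3 weeks; cumulative percent mortality from four replicates, each a different colony; water-only controls; ANOVA, protected Fisher LSD (P < 0.05) after arcsine square-root transform.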

[3] = test system: Coptotermes formosanus; test: Termiticidal activity against Coptotermes formosanus placed on 0.5 % wt/wt compound treated filter paper assessed as termite mortality measured 3 days post compound exposure; summary of the method: as §1
[4] = test system: Coptotermes formosanus; test: Termiticidal activity against Coptotermes formosanus placed on 0.5 % wt/wt compound treated filter paper assessed as termite mortality measured 21 days post compound exposure; summary of the method: as §1
[5] = test system: Coptotermes formosanus; test: Termiticidal activity against Coptotermes formosanus placed on 1 % wt/wt compound treated filter paper assessed as termite mortality measured 21 days post compound exposure
[6] = test system: Coptotermes formosanus; test: Termiticidal activity against Coptotermes formosanus placed on 1 % wt/wt compound treated filter paper assessed as termite mortality measured 11 days post compound exposure
[7] = test system: Coptotermes formosanus; test: Termiticidal activity against Coptotermes formosanus placed on 1 % wt/wt compound treated filter paper assessed as termite mortality measured 3 days post compound exposure
[8] = test system: Coptotermes formosanus; test: Antifeedant activity against Coptotermes formosanus placed on 1 % wt/wt compound treated filter paper assessed as filter paper consumption measured 21 days post compound exposure (reference value: 44 +/- 1.1 mg)
[9] = test system: Coptotermes formosanus; test: Antifeedant activity against Coptotermes formosanus placed on 1 % wt/wt compound treated filter paper assessed as filter paper consumption measured 21 days post compound exposure (reference value: 85 +/- 15.1 mg)
[10] = test system: Coptotermes formosanus; test: Antifeedant activity against Coptotermes formosanus placed on 1 % wt/wt compound treated filter paper assessed as filter paper consumption measured 21 days post compound exposure (reference value: 42.4 +/- 4.3 mg)
[11] = test system: Coptotermes formosanus; test: Antifeedant activity against Coptotermes formosanus placed on 1 % wt/wt compound treated filter paper assessed as filter paper consumption measured 21 days post compound exposure (reference value: 15.9 +/- 10.4 mg)

Structure (SMILES)	Activity [1] [mg]	mortality [2] [%]	mortality [3] [%]	mortality [4] [%]	mortality [5] [%]	mortality [6] [%]	mortality [7] [%]	Activity [8] [mg]	Activity [9] [mg]	Activity [10] [mg]	Activity [11] [mg]
COC1=C(OC)C(=O)C(Cl)=C(Cl)C1=O	19.3	8.8	2.5	30	–	–	–	–	–	–	–
CC1=C(Br)C(=O)C(Br)=C(Cl)C1=O	26.1	22.5	2.5	31.3	–	–	–	–	–	–	–
CNC1=C(Cl)C(=O)C(NC)=C(Cl)C1=O	–	–	–	–	100	90	8.8	7.8	–	–	–
COC1=C(Cl)C(=O)C(Cl)=C(OC)C1=O	–	–	–	–	2.5	0	0	37.8	–	–	–
COc1cccc(NC2=C(Cl)C(=O)C(Nc3cccc(OC)c3)=C(Cl)C2=O)c1	–	–	–	–	33.8	1.3	0	34.9	–	–	–
O=C1C(Cl)=C(Nc2cccc([N+](=O)[O-])c2)C(=O)C(Cl)=C1Nc1cccc([N+](=O)[O-])c1	–	–	–	–	90	75	0	18.3	–	–	–
Cc1ccc(NC2=C(Cl)C(=O)C(Nc3ccc(C)cc3)=C(Cl)C2=O)cc1	–	–	–	–	88.8	52.5	6.3	19.1	–	–	–
COc1ccc(NC2=C(Cl)C(=O)C(Nc3ccc(OC)cc3)=C(Cl)C2=O)cc1	–	–	–	–	57.5	3.8	1.3	39.8	–	–	–
COc1ccccc1NC1=C(Cl)C(=O)C(Nc2ccccc2OC)=C(Cl)C1=O	–	–	–	–	2.5	0	1.3	40.1	–	–	–
O=C1C(Cl)=C(Nc2ccc(Cl)cc2)C(=O)C(Cl)=C1Nc1ccc(Cl)cc1	–	–	–	–	86.3	62.5	10	22.7	–	–	–
O=C1C(Cl)=C(Nc2ccccc2)C(=O)C(Cl)=C1Nc1ccccc1	–	–	–	–	60	40	0	36.3	–	–	–
Cc1ccc(C2=CC(=O)C=CC2=O)cc1	–	–	–	–	38.3	16.7	5	–	43.2	–	–
COC1=CC(=O)C(c2ccccc2)=CC1=O	–	–	–	–	31.7	6.7	3.3	–	–	35.8	–
COC1=CC(=O)C(C[P+](c2ccccc2)(c2ccccc2)c2ccccc2)=CC1=O.[Cl-]	–	–	–	–	98.3	60	13.3	–	–	5.3	–
CC(C)(C)C1=CC(=O)C=CC1=O	–	–	–	–	28.3	18.3	13.3	–	60.4	–	–
CC1=CC(=O)C(C(C)(C)C)=CC1=O	–	–	–	–	26.7	21.7	5	–	68.3	–	–

Structure (SMILES)	Activity [1] [mg]	mortality [2] [%]	mortality [3] [%]	mortality [4] [%]	mortality [5] [%]	mortality [6] [%]	mortality [7] [%]	Activity [8] [mg]	Activity [9] [mg]	Activity [10] [mg]	Activity [11] [mg]
COC1=CC(=O)C=CC1=O	–	–	–	–	31.7	21.7	13.3	–	6.5	–	–
COC1=CC(=O)C(OC)=CC1=O	–	–	–	–	8.3	6.7	3.3	–	107	–	–
COC1=CC(=O)C=C(OC)C1=O [2,6-DIMETHOXYQUINONE]	–	–	–	–	3.3	3.3	0	–	75.9	–	–
O=C1C=CC(=O)C=C1 [BENZOQUINONE]	–	–	–	–	–	–	–	–	80.7	–	–
COC1=C(OC)C(=O)C(C/C=C(\C)CCC=C(C)C)=C(C)C1=O [Coenzyme Q2]	–	–	–	–	25	15	0	–	56.1	–	–
COC1=C(OC)C(=O)C(C/C=C(\C)CC/C=C(\C)CC/C=C(\C)CCC=C(C)C)=C(C)C1=O [Coenzyme Q4]	–	–	–	–	15	11.7	1.7	–	74.6	–	–
COC1=C(OC)C(=O)C(C/C=C(\C)CC/C=C(\C)CC/C=C(\C)CC/C=C(\C)CC/C=C(\C)CCC=C(C)C)=C(C)C1=O [Coenzyme Q6]	–	–	–	–	18.3	6.7	1.7	–	97.3	–	–
COC1=C(OC)C(=O)C(C/C=C(\C)CC/C=C(\C)CC/C=C(\C)CC/C=C(\C)CC/C=C(\C)CC/C=C(\C)CC/C=C(\C)CC/C=C(\C)CCC=C(C)C)=C(C)C1=O [Coenzyme Q9]	–	–	–	–	15	15	15	–	63.9	–	–
COC1=CC(=O)C(C)=CC1=O [Coprinin]	–	–	–	–	93.3	56.7	18.3	–	4.2	–	–
CC1=CC(=O)C=CC1=O [Cresoquinone]	–	–	–	–	20	11.7	1.7	–	22.5	–	–
CCCCCCCCCCC1=C(C)C(=O)C(OC)=C(OC)C1=O [DECYLUBIQUINONE]	–	–	–	–	100	75	13.3	–	–	19.3	–
CCCCCCCCCCCC1=C(O)C(=O)C=C(O)C1=O [EMBELIN]	–	–	–	–	46.7	18.3	3.3	–	10.7	–	–
COC1=C(OC)C(=O)C(CCCCCCCCCCO)=C(C)C1=O [IDEBENONE]	–	–	–	–	38.3	0	0	–	–	37.9	–
CCCCCCCCCCCCCC1=C(O)C(=O)C=C(O)C1=O [Rapanone]	–	–	–	–	81.7	76.7	5	–	–	–	0.3
COC1=C(OC)C(=O)C(C/C=C(\C)CC/C=C(\C)CC/C=C(\C)CC/C=C(\C)CC/C=C(\C)CC/C=C(\C)CC/C=C(\C)CC/C=C(\C)CC/C=C(\C)CCC=C(C)C)=C(C)C1=O [UBIDECARENONE]	–	–	–	–	10	10	0	–	49.6	–	–
COC1=C(OC)C(=O)C(C)=CC1=O [Ubiquinone Qo]	–	–	–	–	90	81.7	75	–	–	7.2	–
